Bioassay records from PubChem BioAssay.
The list is not random: actives were taken first. Their share in the collection is about 3.7%.
KCNK3 block: human KCNK3 channel inhibition, primary screen | O14649 | CHO-KCNK3 thallium flux, FluxOR fluorescence; stronger effect = lower value | B-score at 10 µM | 340,000 compounds, 0.84% hits | AID 602410;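 active = B-score under library mean minus 4 SD, starting fluorescence ratio at most library mean plus 5 SD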;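 also: more negative B-score means stronger inhibition of thallium flux through KCNK3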
Target sequence (O14649 whole entry, looked up): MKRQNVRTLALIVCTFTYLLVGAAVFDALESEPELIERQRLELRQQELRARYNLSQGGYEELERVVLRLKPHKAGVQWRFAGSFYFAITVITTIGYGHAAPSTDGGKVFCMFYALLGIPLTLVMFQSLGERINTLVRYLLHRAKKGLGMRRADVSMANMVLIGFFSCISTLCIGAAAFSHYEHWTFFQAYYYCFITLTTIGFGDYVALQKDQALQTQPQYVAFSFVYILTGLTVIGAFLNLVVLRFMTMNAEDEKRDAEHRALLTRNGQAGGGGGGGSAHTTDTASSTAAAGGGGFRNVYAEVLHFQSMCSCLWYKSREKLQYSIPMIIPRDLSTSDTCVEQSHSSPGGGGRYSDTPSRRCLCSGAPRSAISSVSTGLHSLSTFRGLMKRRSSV
KCNQ1 pot: potentiators or activators of human KCNQ1 potassium channel; CHO-K1 KCNQ1, thallium flux FluxOR fluorescence; stronger effect = higher value; B-score at 10 µM; 310,000 compounds, 0.35% hits; AID 2648;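 active = fluorescence ratio B-score, a plate-corrected score, at least three library SD, with initial intensity B-score within 5 SD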
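Test system: CHO-K1 cells stably expressing KCNQ1 / Medium: assay buffer / Also added: depolarizing K+/Tl+ stimulus, K2SO4 and Tl2SO4 each 12.5 mM in 5x stock / Incubation: 90 min dye loading and 20 min compound exposure, both at room temperature / Signal: thallium influx via FluxOR fluorescence, kinetic imaging / Evaluation: B score of baseline-normalized fluorescence ratio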
KCNK9 inh: blocks the human KCNK9 two-pore domain potassium channel; Q9NPC2; HEK293 KCNK9, FluxOR thallium flux fluorescence; stronger effect = lower value; B-score at 10 µM; 310,000 compounds, 1.2% hits;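 active = ratio B-score over 3 SD below the library mean, with starting fluorescence within 5 SD of its mean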;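 also: negative B-score means less thallium flux so channel inhibition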
hERG rescue: compounds protecting human hERG from proarrhythmic drug block | 310,000 compounds, 0.51% hits | Q12809 | AID 1511 | activation (rescue from dofetilide block), less the hit threshold, % at 10 µM | CHO-hERG, FluxOR thallium flux, dofetilide IC70 present;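 active = activation above the mean of controls blocked by dofetilide plus 5 SD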;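 also: thallium influx through hERG after potassium depolarization seen as dye fluorescence rise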
KCNQ1 block: human KCNQ1 channel inhibition | P51787 | B-score at 10 µM | 310,000 compounds, 1.3% hits | CHO-K1 KCNQ1, FluxOR thallium flux fluorescence; stronger effect = higher value | AID 2642;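 active = compounds whose thallium flux B-score, printed positive for inhibition, exceeds three library SD while starting fluorescence stays within three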;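 also: channel opened by potassium depolarization with thallium stimulus after 20 min compound exposure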
Kir21 block: Kir2.1 (mouse) channel inhibition; P35561; HEK293-Kir2.1, FluxOR thallium flux fluorescence; stronger effect = lower value; B-score at 10 µM; 310,000 compounds, 0.85% hits; AID 1672;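 active = fluorescence ratio B-score at or below minus 3 SD of library scores, with starting-brightness B-score within 2 SD, cut at about -4.2 in these data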;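 also: channel flux triggered by added potassium and thallium sulfate stimulus; B-score of peak minus minimum fluorescence over baseline after thallium stimulus; more negative B-score means stronger Kir2.1 block with less thallium influx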
* = called active by the depositor; i = inactive; . = not tested or not shown.

SMILES	KCNK3 block	KCNQ1 pot	KCNK9 inh	hERG rescue	KCNQ1 block	Kir21 block
CNCCCCOc1ccc(C(C)(C)C)cc1Cl	i	i	i	-11.2	i	-4.87*
COc1ccc(S(=O)(=O)N2CCNCC2)cc1	i	i	i	6.5*	i	0.54
Cc1ccc(/C([O-])=C(/C(=S)NCc2ccco2)[n+]2ccccc2)cc1	.	i	i	-6.9	i	1.41
CN1C(=O)NC(c2ccccc2[N+](=O)[O-])C2=C1CCCC2=O (configuration not stated)	i	i	i	-15.2	6*	-1.77
Cc1ccc(Nc2nnc(C)c3ccccc23)c(C)c1	i	i	i	-5.8	i	-0.9
COc1ccc2[nH]cc(/C=C/c3cc[n+](C)cc3)c2c1	i	i	i	-17.5	i	-0.59
O=C(Nc1ccccc1N1CCOCC1)c1ccc2c(c1)OCCO2	i	i	i	-6.5	i	0.48
CC(=O)Nc1ccc(Nc2cc(C)nc3c(-c4ccccc4)c(C)nn23)cc1	i	i	i	-6.0	i	2.5
Oc1c(/C=N/c2ccccn2)sc2ccccc12	i	11*	i	-9.1	i	-0.04
Cc1ccc(-c2nc(=S)c3c(n2Cc2ccco2)CC(C)(C)OC3)cc1	i	12*	i	-7.8	i	-0.98
C/C(=N\NC(=O)c1cc2ccccc2cc1O)c1cc2ccccc2o1	i	138*	i	55.4*	i	0.59
O=C1N[C@H](Cc2ccccc2)COC(=O)[C@H](Cc2ccc(F)cc2)CC/C=C/C[C@@H]1CC(=O)N(CCO)Cc1ccccc1	i	.	.	.	.	.
COC(=O)/C(=C/c1cn(C(C)=O)c2ccccc12)[N+](=O)[O-]	i	.	.	.	.	.
CCc1c(C(=O)NNC(=O)Nc2ccc3c(c2)OCO3)csc1C	i	i	i	-3.4	i	0.16
CN(C(=O)COc1ccccc1C(=O)NCCOc1ccccc1)c1ccccc1	i	i	i	-34.4	i	-7.51*
O=C(NC(=S)NCc1ccc(-c2nc3ccccc3s2)cc1)c1ccco1	i	i	i	5.5*	i	0.18
Cc1cc(/C=C\c2ccc3cc(N(C)C)ccc3[n+]2C)c(C)n1-c1ccccc1	-10.8*	.	.	.	.	.
NC(=S)N=Nc1ccc(O)cc1	i	.	.	.	.	.
COc1ccc(OC)c(C(=O)c2coc3cc(Br)c(O)c(Br)c23)c1	i	i	-7.56*	-7.1	i	0.03
CCN1C(=O)c2cccc3c(NC(=O)c4ccccc4)ccc1c23	i	i	i	-2.5	i	0.1
CN(C(=S)NC(=O)CCCOc1ccc(Cl)cc1Cl)c1ccccc1	i	i	i	-15.8	i	-4.89*
COc1cccc(OC)c1C(=O)NC(=S)N1CCN(c2ccc(C(F)(F)F)cc2[N+](=O)[O-])CC1	i	i	i	11.4*	i	0.31
C=CCc1cc(Cl)ccc1OCCOCCNCCOC	i	i	i	-4.6	i	-5.91*
O=[N+]([O-])c1cc(-c2nnc(Nc3ccccc3)c3ccccc23)ccc1N1CCOCC1	i	i	i	-3.3	i	1.03
CN(C(=O)C(Cl)Cl)c1ccc(OC(=O)c2ccco2)cc1	i	i	i	-3.9	i	-4.69*
NS(=O)(=O)c1ccc(NC(=O)NC2CC(=O)N(c3ccc4c(c3)OCCO4)C2)cc1 (configuration not stated)	i	i	i	-9.6	i	0.04
O=C(COC(=O)c1cccc(O)c1)Nc1ccc(N2CCOCC2)cc1	i	.	.	.	.	.
O=C(N/N=C\c1ccc(-c2ccccc2[N+](=O)[O-])o1)C1COc2cc3ccccc3cc2O1 (configuration not stated)	i	i	i	-7.8	i	-1.54
